# According to publication PMC6097486 (International Journal of Biological Sciences, 2018):
# Where no end group is shown, it is not given here.
# T1: human FGFR1 protein (human, UniProt P11362 22-376)
# T1 sequence (looked up): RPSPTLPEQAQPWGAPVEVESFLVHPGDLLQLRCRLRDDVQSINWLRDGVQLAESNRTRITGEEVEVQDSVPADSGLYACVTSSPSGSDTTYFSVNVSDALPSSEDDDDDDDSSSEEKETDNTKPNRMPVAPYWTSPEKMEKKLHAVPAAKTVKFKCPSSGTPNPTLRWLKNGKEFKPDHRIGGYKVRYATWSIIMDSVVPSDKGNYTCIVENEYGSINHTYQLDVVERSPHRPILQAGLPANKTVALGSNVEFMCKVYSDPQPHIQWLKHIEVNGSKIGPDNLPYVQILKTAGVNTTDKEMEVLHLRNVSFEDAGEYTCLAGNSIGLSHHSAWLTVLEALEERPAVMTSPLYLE
# B1: peptide R1-P2 (peptide)
# peptide: FHDAWPNLSKSS
# Experiments:
# [1] = tested on: NSCLC; conditions: ref [7]-[9]; cited from earlier work
# [2] = ref [10]; cited from earlier work
# [3] = tested on: A549 cells; experiment: Tube formation assay on matrigel, A549 cells; type: cell-based, human; conditions: FGF2 10 ng/ml alone, 6 h, versus control (###P < 0.001)
# [4] = tested on: FGFR1-ERK1/2 MAPK signaling pathway; experiment: FGFR1-ERK1/2 MAPK signaling activation by FGF2; type: cell-based, human; conditions: stimulation with FGF2; A549 and NCI-H460 cells
# In short: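 A549 and NCI-H460 cells (FGFR1-high human NSCLC) grown in DMEM/high glucose with 10% FBS at 37°C, 5% CO₂. Treatment 2 h; FGFR1 inhibitor PD173074 (100 nM) as positive control. Lysate protein (30 µg) run on 10% SDS-PAGE, transferred to PVDF, blocked in 8% nonfat milk/TBST. Probed for pFGFR1 and pERK1/2 (1:1000), normalised to β-actin.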
# [5] = tested on: CAM; experiment: Chick chorioallantoic membrane; type: in vivo; conditions: FGF2 10 ng/ml alone, 24 h
# In short: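 Test peptide applied with FGF2 (10 ng/ml) onto the CAM surface on day 8 of egg incubation. Incubation continued for 24 h, then the CAM surface was photographed to assess angiogenesis.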
# [6] = tested on: FGFR1; experiment: Competitive elution of phage clones by FGF2; type: binding; conditions: 2 µg/ml FGF2, RT 1 h, 450 nm
# In short: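 Phage clones (2 × 10^11 pfu/well) and control vcsM13 phage incubated on FGFR1 at RT for 1 h. Competitive elution with FGF2 (2 µg/ml) at RT for 1 h. Detection with anti-M13 mAb (37°C, 1 h), then goat anti-mouse IgG-HRP (37°C, 30 min) and TMB substrate. Absorbance read at 450 nm.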
# [7] = Gross toxicity and body weight in A549 xenograft nude mice; type: in vivo, BALB/cA nude mice; conditions: 5 mg/kg/day i.p., 28 days
# In short: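 Female athymic nu/nu BALB/cA mice, 7 weeks old, SPF housing, received subcutaneous A549 cells (2 × 10^6 cells in 200 μL saline, mixed 1:1 with matrigel) into upper and lower back. Two days later, test compound in saline was given i.p. for 28 days; controls got the same volume of saline. Body weight was recorded weekly.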
# [8] = molecular target: T1, human FGFR1 protein; experiment: SPR
molecule,measurement,setting,value
COc1cc(OC)cc(-c2cc3cnc(N)nc3nc2NC(=O)NC(C)(C)C)c1 [PD166866],growth of NSCLC,[1],suppress the growth of NSCLC
CCN(CC)CCCCNc1ncc2cc(-c3cc(OC)cc(OC)c3)c(NC(=O)NC(C)(C)C)nc2n1 [PD173074],growth of NSCLC,[1],suppress the growth of NSCLC
same,toxicity / clinical progress,[2],failed to enter phase II clinical trials due to their high toxicities
Cc1c[nH]c(/C=C2\C(=O)Nc3ccccc32)c1CCC(=O)O [SU5402],growth of NSCLC,[1],suppress the growth of NSCLC
same,toxicity / clinical progress,[2],failed to enter phase II clinical trials due to their high toxicities
FGF2: Specific ligand of FGFR1 (PeproTech),tube formation,[3],significantly induce tube formation
same,activation of FGFR1-ERK1/2 MAPK signaling pathway,[4],evident
same,angiogenesis,[5],significantly induce angiogenesis
same,elution efficiency for the phage clones,[6],high elution efficiency
FHDAWPNLSKSS [R1-P2],toxicity observed,[7]; n = 5,no remarkable toxicity observed
same,abnormal gross phenotypes including weight loss,"[7]; n = 5, body weight recorded weekly",no signs of abnormal gross phenotypes including weight loss
B1,Kd,[8],~154 nM
